Reference: ChEMBL document CHEMBL1828531, “Pyrazol-3-propanoic acid derivatives as novel inhibitors of leukotriene biosynthesis in human neutrophils” (Eur J Med Chem, 2011)

Experiments:
[1] = biological target: T1, Polyunsaturated fatty acid 5-lipoxygenase (Homo sapiens) (UniProt P09917); assay: Inhibition of recombinant human 5-Lipoxygenase expressed in Escherichia coli lysate assessed as residual activity at 10 uM after 10 mins by HPLC analysis
T1 sequence (whole entry): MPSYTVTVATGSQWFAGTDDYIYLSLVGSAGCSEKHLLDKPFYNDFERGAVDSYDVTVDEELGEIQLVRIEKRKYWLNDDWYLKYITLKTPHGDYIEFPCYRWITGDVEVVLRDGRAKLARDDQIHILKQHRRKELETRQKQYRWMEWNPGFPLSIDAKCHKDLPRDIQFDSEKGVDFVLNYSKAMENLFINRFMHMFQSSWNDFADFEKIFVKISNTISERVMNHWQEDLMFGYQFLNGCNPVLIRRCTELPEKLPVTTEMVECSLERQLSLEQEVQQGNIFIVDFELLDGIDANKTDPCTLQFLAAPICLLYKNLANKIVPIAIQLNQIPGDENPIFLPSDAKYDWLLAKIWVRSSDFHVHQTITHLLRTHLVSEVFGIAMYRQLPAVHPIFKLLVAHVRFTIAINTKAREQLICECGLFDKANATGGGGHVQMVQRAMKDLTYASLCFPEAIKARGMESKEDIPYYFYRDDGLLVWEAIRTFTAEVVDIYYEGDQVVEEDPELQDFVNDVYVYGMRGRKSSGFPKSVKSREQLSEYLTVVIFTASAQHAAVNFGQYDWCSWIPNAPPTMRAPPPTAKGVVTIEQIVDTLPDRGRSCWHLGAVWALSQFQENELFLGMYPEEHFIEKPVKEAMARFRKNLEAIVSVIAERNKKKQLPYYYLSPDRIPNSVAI
Method in brief: (§1)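 Human 5-LO expressed at 30 °C in E. coli MV1190 (pT3-5LO); lysate 40,000 g supernatant in PBS pH 7.4 with 1 mM EDTA. Preincubated with compound 10 min at 4 °C, warmed 30 s at 37 °C. Started with 2 mM CaCl2 plus 20 µM AA, 10 min at 37 °C. Methanol stop, HPLC. Residual % versus 0.3% DMSO vehicle, n = 3–5.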

[2] = biological target: T1, Polyunsaturated fatty acid 5-lipoxygenase (Homo sapiens); assay: Inhibition of recombinant human 5-Lipoxygenase expressed in Escherichia coli lysate assessed as residual activity using arachidonic acid as substrate at 10 uM after 10 mins by HPLC analysis; method in brief: as §1
[3] = biological target: T2, Polyunsaturated fatty acid 5-lipoxygenase (Homo sapiens, UniProt P09917); assay: Inhibition of recombinant human 5-Lipoxygenase expressed in Escherichia coli lysate after 10 mins by HPLC analysis; method in brief: as §1
T2 sequence (P09917 whole entry): T1 sequence (whole entry)

A549 = assay: Inhibition of mPGES1-mediated PGE2 production in IL1-beta stimulated human A549 cells assessed as residual activity at 10 uM after 15 mins; format: cell-based
Method in brief: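 Microsomes from IL-1β (1 ng/ml, 72 h) stimulated A549 cells, diluted in 0.1 M potassium phosphate pH 7.4 with 2.5 mM glutathione. Compound or 1% DMSO added, 15 min at 4 °C. Started with 20 µM PGH2 (final), 1 min at 4 °C. Stopped with FeCl2/citric acid containing 11β-PGE2 internal standard. PGE2 by RP-C18 solid-phase extraction and peak integration.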

[4] = biological target: T3, Prostaglandin G/H synthase 1 (Homo sapiens, UniProt P23219); assay: Inhibition of COX1-mediated 12-HHT production in human platelet after 5 mins by HPLC analysis
Method in brief: (§2)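 Washed human platelets, 10^8/mL in PBS with 1 mM CaCl2, preincubated with compound 4 min at 4 °C then 1 min at 37 °C. 5 µM AA added for 5 min at 37 °C. Methanol/HCl stop, PGB1 added, 12-HHT by HPLC. Residual activity at 10 µM. IC50 by interpolation from 4–5 concentrations.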

[5] = biological target: T4, Polyunsaturated fatty acid lipoxygenase ALOX12 (Homo sapiens, UniProt P18054); assay: Inhibition of 12-Lipoxygenase-mediated 12-HETE in human neutrophil after 15 mins by HPLC analysis
T4 sequence (P18054 whole entry): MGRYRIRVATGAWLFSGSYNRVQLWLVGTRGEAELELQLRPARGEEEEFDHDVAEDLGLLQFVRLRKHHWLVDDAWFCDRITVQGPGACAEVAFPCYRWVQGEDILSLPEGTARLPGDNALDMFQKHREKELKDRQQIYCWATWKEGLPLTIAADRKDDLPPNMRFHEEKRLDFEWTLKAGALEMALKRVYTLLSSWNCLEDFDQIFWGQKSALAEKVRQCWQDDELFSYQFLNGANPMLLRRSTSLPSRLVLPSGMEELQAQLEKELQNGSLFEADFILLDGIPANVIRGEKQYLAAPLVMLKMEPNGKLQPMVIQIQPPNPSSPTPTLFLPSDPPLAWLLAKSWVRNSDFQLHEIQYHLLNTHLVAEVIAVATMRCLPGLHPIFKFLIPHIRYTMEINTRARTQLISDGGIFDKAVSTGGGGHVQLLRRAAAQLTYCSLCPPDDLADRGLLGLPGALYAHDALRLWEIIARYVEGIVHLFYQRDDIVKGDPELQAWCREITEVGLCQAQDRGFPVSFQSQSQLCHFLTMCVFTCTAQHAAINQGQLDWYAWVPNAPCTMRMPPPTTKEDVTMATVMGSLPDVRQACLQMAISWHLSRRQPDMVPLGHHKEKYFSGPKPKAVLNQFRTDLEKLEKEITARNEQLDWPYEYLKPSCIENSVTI
Method in brief: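 Freshly isolated human blood neutrophils, 5 × 10^6/mL in PBS pH 7.4 with 1 mg/mL glucose and 1 mM CaCl2, preincubated with compound 15 min at RT. Stimulated with 2.5 µM A23187 plus 20 µM AA for 10 min at 37 °C. Stopped with methanol/HCl, PGB1 internal standard. 12-HETE or 15-HETE measured by HPLC. Residual activity tested at 30 µM.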

[6] = biological target: T3, Prostaglandin G/H synthase 1; assay: Inhibition of COX1-mediated 12-HHT production in human platelet assessed as residual activity at 10 uM after 5 mins by HPLC analysis; method in brief: as §2
[7] = biological target: T1, Polyunsaturated fatty acid 5-lipoxygenase (Homo sapiens); assay: Inhibition of 5-Lipoxygenase in arachidonic acid-stimulated human neutrophils assessed as residual activity at 10 uM after 15 mins by HPLC analysis in presence of A23187
Method in brief: (§3)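 Human neutrophils, 5 × 10^6/mL in PBS/glucose/1 mM CaCl2, preincubated 15 min at RT, then 2.5 µM A23187 plus 20 µM AA for 10 min at 37 °C. Methanol stop, PGB1 internal standard, HPLC of LTB4, its all-trans isomers and 5-H(p)ETE. Residual % versus 0.3% DMSO vehicle, mean ± SEM, n = 3–5. IC50 by linear interpolation from 4–5 concentrations.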

[8] = biological target: T2, Polyunsaturated fatty acid 5-lipoxygenase; assay: Inhibition of 5-Lipoxygenase in arachidonic acid-stimulated human neutrophils after 15 mins by HPLC analysis in presence of A23187; method in brief: as §3

T3 sequence (P23219 whole entry): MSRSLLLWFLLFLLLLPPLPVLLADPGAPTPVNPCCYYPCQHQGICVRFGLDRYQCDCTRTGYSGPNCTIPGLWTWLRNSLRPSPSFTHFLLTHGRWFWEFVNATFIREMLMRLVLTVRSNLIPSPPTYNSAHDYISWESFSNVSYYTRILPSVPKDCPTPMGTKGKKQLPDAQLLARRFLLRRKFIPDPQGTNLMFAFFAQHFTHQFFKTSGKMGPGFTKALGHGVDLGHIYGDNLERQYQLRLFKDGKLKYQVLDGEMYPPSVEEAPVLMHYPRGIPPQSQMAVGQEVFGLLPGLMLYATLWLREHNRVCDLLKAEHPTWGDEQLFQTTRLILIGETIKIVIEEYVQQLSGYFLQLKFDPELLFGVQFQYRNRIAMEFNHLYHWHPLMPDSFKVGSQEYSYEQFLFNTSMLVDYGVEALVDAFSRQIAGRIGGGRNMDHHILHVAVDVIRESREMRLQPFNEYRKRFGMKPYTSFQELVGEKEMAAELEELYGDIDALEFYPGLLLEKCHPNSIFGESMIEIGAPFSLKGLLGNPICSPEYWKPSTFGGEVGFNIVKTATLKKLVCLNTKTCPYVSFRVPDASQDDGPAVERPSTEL

SMILES | Activity [1] | Activity [2] | IC50 [3] | Activity (A549) | IC50 [4] | IC50 [5] | Activity [6] | Activity [7] | IC50 [8]
Cc1ccc(-c2cc(CCC(=O)N3CCN(Cc4ccc(C(C)(C)C)cc4)CC3)nn2-c2ccccc2)cc1 | 85.6% | 62.9% | > 10 µM | 84.6% | 2.5 µM | > 10 µM | 21% | 13.5% | 2.7 µM
CCOC(=O)C1CCN(C(=O)CCc2cc(-c3ccc(C)cc3)n(-c3ccccc3)n2)CC1 | 102% | 79.5% | > 10 µM | 82.6% | > 10 µM | > 10 µM | 57.1% | 6.7% | 2.4 µM
Cc1ccc(-c2cc(CCC(=O)N3CCN(Cc4ccc(C(C)(C)C)cc4)CC3)nn2-c2ccc3ccccc3n2)cc1 | 51.5% | 115% | > 10 µM | 75% | 0.041 µM | > 10 µM | 8.2% | 16.4% | 3.5 µM
CCOC(=O)C1CCN(C(=O)CCc2cc(-c3ccc(C)cc3)n(-c3ccc4ccccc4n3)n2)CC1 | 69.9% | 55.9% | > 10 µM | 84% | 0.9 µM | > 10 µM | 15.9% | 25.8% | 4 µM
Cc1ccc(-c2cc(CCC(=O)Oc3ccc(C(C)C)cc3)nn2-c2ccc3ccccc3n2)cc1 | 79.6% | 86.1% | > 10 µM | 88% | 0.014 µM | > 10 µM | – | 65.4% | > 10 µM
Cc1ccc(-c2cc(CCC(=O)Oc3ccc(C(C)C)cc3)nn2-c2ccc(Cl)nn2)cc1 | 92.7% | 83.4% | > 10 µM | 91.4% | > 10 µM | > 10 µM | 51.1% | 46.4% | 8 µM
CC(C)(C)c1ccc(CN2CCN(C(=O)CCc3cc(-c4ccc(F)cc4)n(-c4ccc(Cl)nn4)n3)CC2)cc1 | 55.3% | 103% | > 10 µM | 75.6% | > 10 µM | > 10 µM | 82.9% | 23.4% | 1.6 µM
Cc1ccc(-c2cc(CCC(=O)Oc3ccc(C(C)C)cc3)nn2-c2ccccc2)cc1 | 95.3% | 92.6% | > 10 µM | 108% | 0.3 µM | > 10 µM | 10.6% | 20.4% | 2 µM
CCOC(=O)C1CCN(C(=O)CCc2cc(-c3ccc(C(F)(F)F)cc3)n(-c3ccc(Cl)nn3)n2)CC1 | 72.6% | 84% | > 10 µM | 103% | > 10 µM | > 10 µM | 102% | 62% | 15 µM
